The array DNA melting data of Ke et al. (doi:10.1101/2024.01.08.574731)

Experiments:
[1] = melting temperature; fluorescence melt of hairpins on a sequencing array, two-state fit, raised by 9.35 °C to match UV melts; details: sodium 0.088 M
Procedure, shortened: (§1)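 Library hairpins on a sequenced MiSeq flow cell carried annealed Cy3 and quencher oligos, and their Cy3 fluorescence was imaged in 50 mM Na-HEPES pH 8.0 with 25 mM NaCl, in 2.5 °C steps up to 60 °C. Signals were normalised to Cy3 before quenching and to control constructs. Melting temperature and folding enthalpy were obtained from bootstrapped two-state fits, combined by inverse-variance weighting across four replicates, and the fitted temperatures were then raised by 9.35 °C to match UV melts.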

[2] = folding enthalpy; higher = less favourable; fluorescence melt of hairpins on a sequencing array, two-state fit; details: sodium 0.088 M
Procedure, shortened: as §1

AAATGGAAACATTT (((((....)))))
Tm [1]: 27.2 °C
folding enthalpy [2]: -9.49 kcal/mol

AAGAGGAAACTCTT (((((....)))))
Tm [1]: 28 °C
folding enthalpy [2]: -9.65 kcal/mol

AAGCTGAAAAGCTT (((((....)))))
Tm [1]: 49.3 °C
folding enthalpy [2]: -21.1 kcal/mol

AAGGAGAAATCCTT (((((....)))))
Tm [1]: 27.3 °C
folding enthalpy [2]: -8.61 kcal/mol

ACAGAGAAATCTGT (((((....)))))
Tm [1]: 32.7 °C
folding enthalpy [2]: -13.6 kcal/mol

ACATTGAAAAATGT (((((....)))))
Tm [1]: 32.9 °C
folding enthalpy [2]: -13.4 kcal/mol

ACCCGGAAACGGGT (((((....)))))
Tm [1]: 58.1 °C
folding enthalpy [2]: -19.5 kcal/mol

ACCTGGAAACAGGT (((((....)))))
Tm [1]: 51.1 °C
folding enthalpy [2]: -18.8 kcal/mol

ACGAAGAAATTCGT (((((....)))))
Tm [1]: 38 °C
folding enthalpy [2]: -18.1 kcal/mol

ACTATGAAAATAGT (((((....)))))
Tm [1]: 32.2 °C
folding enthalpy [2]: -11.8 kcal/mol

ACTCTGAAAAGAGT (((((....)))))
Tm [1]: 43.4 °C
folding enthalpy [2]: -17.4 kcal/mol

ACTTGGAAACAAGT (((((....)))))
Tm [1]: 38.4 °C
folding enthalpy [2]: -17.8 kcal/mol

AGAACCCGAAAGGCTTCT ((((.((....)).))))
Tm [1]: 33.6 °C
folding enthalpy [2]: -17.7 kcal/mol

AGAATCAGAAATGGTTCT ((((.((....)).))))
Tm [1]: 30.6 °C
folding enthalpy [2]: -26.5 kcal/mol

AGAATCCGAAAGGCTTCT ((((.((....)).))))
Tm [1]: 35.6 °C
folding enthalpy [2]: -27.3 kcal/mol

AGACCGAAAGGTCT (((((....)))))
Tm [1]: 68.6 °C
folding enthalpy [2]: -21.1 kcal/mol

AGATGGAAACATCT (((((....)))))
Tm [1]: 42.1 °C
folding enthalpy [2]: -19 kcal/mol

AGCATGAAAATGCT (((((....)))))
Tm [1]: 50 °C
folding enthalpy [2]: -22.2 kcal/mol

AGCGAGAAATCGCT (((((....)))))
Tm [1]: 53.7 °C
folding enthalpy [2]: -20.7 kcal/mol

AGCGGGAAACCGCT (((((....)))))
Tm [1]: 67.1 °C
folding enthalpy [2]: -19.1 kcal/mol

AGGGGGAAACCCCT (((((....)))))
Tm [1]: 53.5 °C
folding enthalpy [2]: -17.5 kcal/mol

AGGGTGAAAACCCT (((((....)))))
Tm [1]: 53.9 °C
folding enthalpy [2]: -19.3 kcal/mol

AGGTTGAAAAACCT (((((....)))))
Tm [1]: 45.6 °C
folding enthalpy [2]: -20.5 kcal/mol

ATAACGAAAGTTAT (((((....)))))
Tm [1]: 46.3 °C
folding enthalpy [2]: -15.2 kcal/mol

ATACCGAAAGGTAT (((((....)))))
Tm [1]: 52.2 °C
folding enthalpy [2]: -20.2 kcal/mol

ATACGGAAACGTAT (((((....)))))
Tm [1]: 43.5 °C
folding enthalpy [2]: -21.8 kcal/mol

ATACTGAAAAGTAT (((((....)))))
Tm [1]: 30.6 °C
folding enthalpy [2]: -12.3 kcal/mol

ATCGAGAAATCGAT (((((....)))))
Tm [1]: 39.5 °C
folding enthalpy [2]: -23.9 kcal/mol

ATGAGGAAACTCAT (((((....)))))
Tm [1]: 39.6 °C
folding enthalpy [2]: -17.6 kcal/mol

ATGATGAAAATCAT (((((....)))))
Tm [1]: 39.5 °C
folding enthalpy [2]: -15.2 kcal/mol

ATGTTGAAAAACAT (((((....)))))
Tm [1]: 37 °C
folding enthalpy [2]: -13 kcal/mol

CAAAGGAAACTTTG (((((....)))))
Tm [1]: 35 °C
folding enthalpy [2]: -16.2 kcal/mol

CACATGAAAATGTG (((((....)))))
Tm [1]: 47.9 °C
folding enthalpy [2]: -27.3 kcal/mol

CACCAGAAATGGTG (((((....)))))
Tm [1]: 50 °C
folding enthalpy [2]: -23.4 kcal/mol

CACTCGAAAGAGTG (((((....)))))
Tm [1]: 59.9 °C
folding enthalpy [2]: -24.4 kcal/mol

CAGACGAAAGTCTG (((((....)))))
Tm [1]: 61.9 °C
folding enthalpy [2]: -24.4 kcal/mol

CATAGGAAACTATG (((((....)))))
Tm [1]: 38.4 °C
folding enthalpy [2]: -14.3 kcal/mol

CCAAAGAAATTTGG (((((....)))))
Tm [1]: 30.9 °C
folding enthalpy [2]: -8.79 kcal/mol

CCAAGGAAACTTGG (((((....)))))
Tm [1]: 46 °C
folding enthalpy [2]: -20.3 kcal/mol

CCAGTGAAAACTGG (((((....)))))
Tm [1]: 50.8 °C
folding enthalpy [2]: -19.8 kcal/mol

CCATGGAAACATGG (((((....)))))
Tm [1]: 49.6 °C
folding enthalpy [2]: -23.2 kcal/mol

CCCTGGAAACAGGG (((((....)))))
Tm [1]: 56.9 °C
folding enthalpy [2]: -20 kcal/mol

CCTTGGAAACAAGG (((((....)))))
Tm [1]: 47.2 °C
folding enthalpy [2]: -15.7 kcal/mol

CGAAAACGGAAACGTTCG (((..(((....))))))
Tm [1]: 37 °C
folding enthalpy [2]: -19.8 kcal/mol

CGAAACCGGAAACGGTCG (((..(((....))))))
Tm [1]: 43.8 °C
folding enthalpy [2]: -14.9 kcal/mol

CGAAACGGAAACGTATCG (((.(((....))).)))
Tm [1]: 42.6 °C
folding enthalpy [2]: -30.8 kcal/mol

CGAACCCGGAAACGGTCG (((..(((....))))))
Tm [1]: 36.7 °C
folding enthalpy [2]: -13 kcal/mol
